Columns and labels:
1,3-beta-glucan synthase [1] = target: 1,3-beta-glucan synthase (Candida glabrata, UniProt F5BCZ9, D666G); experiment: Inhibition of Candida glabrata isolate 41400 1,3-beta-D-glucan synthase wild type Fks1p/Fks2p D666G mutant
Summary of the method: (§1)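 Cells grown in YPD broth at 35°C with vigorous shaking to early stationary phase. Membrane protein extracted and glucan synthase partially purified by product entrapment. Filtration polymerization assay measured [3H]glucose incorporation into product, started by adding enzyme. Echinocandin serial dilutions spanned 0.01–10,000 ng/ml, with 1% DMSO controls for anidulafungin. IC50 from variable-slope sigmoidal fit.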

1,3-beta-glucan synthase [2] = target: 1,3-beta-glucan synthase (Candida glabrata, UniProt F5BCZ9, F659S); experiment: Inhibition of Candida glabrata isolate 41026 1,3-beta-D-glucan synthase wild type Fks1p/Fks2p F659S mutant; summary of the method: as §1
1,3-beta-glucan synthase [3] = target: 1,3-beta-glucan synthase (Candida glabrata, UniProt F5BCZ9, P667T); experiment: Inhibition of Candida glabrata isolate 51916 1,3-beta-D-glucan synthase wild type Fks1p/Fks2p P667T mutant; summary of the method: as §1
Chain of 1,3-beta-glucan synthase (Candida glabrata, UniProt F5BCZ9, P667T) (F5BCZ9 entry or part of it P667T): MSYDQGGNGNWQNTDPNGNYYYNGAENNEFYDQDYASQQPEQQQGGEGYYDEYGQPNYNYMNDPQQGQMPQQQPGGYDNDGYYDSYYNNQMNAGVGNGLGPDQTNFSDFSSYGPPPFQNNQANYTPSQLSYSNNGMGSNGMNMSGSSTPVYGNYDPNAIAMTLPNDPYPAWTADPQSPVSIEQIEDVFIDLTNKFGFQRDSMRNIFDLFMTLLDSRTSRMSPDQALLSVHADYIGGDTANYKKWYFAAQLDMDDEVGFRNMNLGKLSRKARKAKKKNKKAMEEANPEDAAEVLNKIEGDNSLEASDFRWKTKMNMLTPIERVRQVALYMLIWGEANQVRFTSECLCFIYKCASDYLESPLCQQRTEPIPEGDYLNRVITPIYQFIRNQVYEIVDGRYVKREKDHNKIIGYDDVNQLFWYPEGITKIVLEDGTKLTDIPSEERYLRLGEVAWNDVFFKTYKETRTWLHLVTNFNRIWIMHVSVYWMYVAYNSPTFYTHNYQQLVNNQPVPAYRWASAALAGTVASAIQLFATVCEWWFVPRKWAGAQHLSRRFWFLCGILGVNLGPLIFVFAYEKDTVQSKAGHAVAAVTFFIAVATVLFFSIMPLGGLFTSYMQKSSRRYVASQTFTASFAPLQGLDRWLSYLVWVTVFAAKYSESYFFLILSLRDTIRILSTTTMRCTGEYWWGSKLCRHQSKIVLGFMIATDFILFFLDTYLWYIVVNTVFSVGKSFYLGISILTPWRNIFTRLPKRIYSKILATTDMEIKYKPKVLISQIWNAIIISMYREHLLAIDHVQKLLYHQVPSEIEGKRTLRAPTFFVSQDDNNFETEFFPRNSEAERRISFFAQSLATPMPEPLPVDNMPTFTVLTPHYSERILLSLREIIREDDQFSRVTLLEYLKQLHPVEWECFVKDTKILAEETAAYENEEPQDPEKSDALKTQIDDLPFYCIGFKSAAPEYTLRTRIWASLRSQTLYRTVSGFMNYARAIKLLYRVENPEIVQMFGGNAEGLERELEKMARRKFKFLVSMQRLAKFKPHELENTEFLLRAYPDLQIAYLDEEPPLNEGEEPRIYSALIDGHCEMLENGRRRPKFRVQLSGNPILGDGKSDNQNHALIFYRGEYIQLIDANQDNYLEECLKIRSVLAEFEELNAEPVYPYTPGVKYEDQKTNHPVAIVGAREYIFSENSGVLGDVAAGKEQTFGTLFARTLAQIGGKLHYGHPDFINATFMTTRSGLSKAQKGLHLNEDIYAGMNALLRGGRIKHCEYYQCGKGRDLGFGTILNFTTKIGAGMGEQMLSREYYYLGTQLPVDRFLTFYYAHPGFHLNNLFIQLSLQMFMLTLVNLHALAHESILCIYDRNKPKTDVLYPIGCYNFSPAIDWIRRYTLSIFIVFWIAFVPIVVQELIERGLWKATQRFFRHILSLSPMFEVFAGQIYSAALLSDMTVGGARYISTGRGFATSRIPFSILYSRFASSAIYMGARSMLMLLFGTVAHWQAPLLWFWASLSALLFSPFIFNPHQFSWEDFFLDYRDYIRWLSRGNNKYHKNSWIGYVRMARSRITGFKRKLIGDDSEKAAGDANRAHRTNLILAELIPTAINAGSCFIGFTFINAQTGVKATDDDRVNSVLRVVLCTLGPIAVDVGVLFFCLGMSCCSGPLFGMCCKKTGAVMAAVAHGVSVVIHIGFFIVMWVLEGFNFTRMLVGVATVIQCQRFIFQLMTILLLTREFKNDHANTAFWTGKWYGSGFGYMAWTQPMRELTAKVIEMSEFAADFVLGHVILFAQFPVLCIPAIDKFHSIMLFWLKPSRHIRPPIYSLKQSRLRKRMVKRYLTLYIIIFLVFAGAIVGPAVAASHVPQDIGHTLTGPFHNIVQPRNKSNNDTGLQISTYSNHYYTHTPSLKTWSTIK

1,3-beta-glucan synthase [4] = target: 1,3-beta-glucan synthase (Candida glabrata, UniProt E2GKZ4, D632E); experiment: Inhibition of Candida glabrata isolate 3169 1,3-beta-D-glucan synthase Fks1p D632E mutant/wild type Fks2p; summary of the method: as §1
1,3-beta-glucan synthase [5] = target: 1,3-beta-glucan synthase (Candida glabrata, UniProt E2GKZ4, S629P); experiment: Inhibition of Candida glabrata isolate 5847 1,3-beta-D-glucan synthase Fks1p S629P mutant/wild type Fks2p; summary of the method: as §1
1,3-beta-glucan synthase [6] = target: 1,3-beta-glucan synthase (Candida glabrata, UniProt F5BCZ9, F659V); experiment: Inhibition of Candida glabrata isolate 234 1,3-beta-D-glucan synthase wild type Fks1p/Fks2p F659V mutant; summary of the method: as §1
1,3-beta-glucan synthase [7] = target: 1,3-beta-glucan synthase (Candida glabrata, UniProt F5BCZ9, S663P); experiment: Inhibition of Candida glabrata isolate 3830 1,3-beta-D-glucan synthase wild type Fks1p/Fks2p S663P mutant; summary of the method: as §1
Chain of 1,3-beta-glucan synthase (Candida glabrata, UniProt F5BCZ9, S663P) (F5BCZ9 entry or part of it S663P): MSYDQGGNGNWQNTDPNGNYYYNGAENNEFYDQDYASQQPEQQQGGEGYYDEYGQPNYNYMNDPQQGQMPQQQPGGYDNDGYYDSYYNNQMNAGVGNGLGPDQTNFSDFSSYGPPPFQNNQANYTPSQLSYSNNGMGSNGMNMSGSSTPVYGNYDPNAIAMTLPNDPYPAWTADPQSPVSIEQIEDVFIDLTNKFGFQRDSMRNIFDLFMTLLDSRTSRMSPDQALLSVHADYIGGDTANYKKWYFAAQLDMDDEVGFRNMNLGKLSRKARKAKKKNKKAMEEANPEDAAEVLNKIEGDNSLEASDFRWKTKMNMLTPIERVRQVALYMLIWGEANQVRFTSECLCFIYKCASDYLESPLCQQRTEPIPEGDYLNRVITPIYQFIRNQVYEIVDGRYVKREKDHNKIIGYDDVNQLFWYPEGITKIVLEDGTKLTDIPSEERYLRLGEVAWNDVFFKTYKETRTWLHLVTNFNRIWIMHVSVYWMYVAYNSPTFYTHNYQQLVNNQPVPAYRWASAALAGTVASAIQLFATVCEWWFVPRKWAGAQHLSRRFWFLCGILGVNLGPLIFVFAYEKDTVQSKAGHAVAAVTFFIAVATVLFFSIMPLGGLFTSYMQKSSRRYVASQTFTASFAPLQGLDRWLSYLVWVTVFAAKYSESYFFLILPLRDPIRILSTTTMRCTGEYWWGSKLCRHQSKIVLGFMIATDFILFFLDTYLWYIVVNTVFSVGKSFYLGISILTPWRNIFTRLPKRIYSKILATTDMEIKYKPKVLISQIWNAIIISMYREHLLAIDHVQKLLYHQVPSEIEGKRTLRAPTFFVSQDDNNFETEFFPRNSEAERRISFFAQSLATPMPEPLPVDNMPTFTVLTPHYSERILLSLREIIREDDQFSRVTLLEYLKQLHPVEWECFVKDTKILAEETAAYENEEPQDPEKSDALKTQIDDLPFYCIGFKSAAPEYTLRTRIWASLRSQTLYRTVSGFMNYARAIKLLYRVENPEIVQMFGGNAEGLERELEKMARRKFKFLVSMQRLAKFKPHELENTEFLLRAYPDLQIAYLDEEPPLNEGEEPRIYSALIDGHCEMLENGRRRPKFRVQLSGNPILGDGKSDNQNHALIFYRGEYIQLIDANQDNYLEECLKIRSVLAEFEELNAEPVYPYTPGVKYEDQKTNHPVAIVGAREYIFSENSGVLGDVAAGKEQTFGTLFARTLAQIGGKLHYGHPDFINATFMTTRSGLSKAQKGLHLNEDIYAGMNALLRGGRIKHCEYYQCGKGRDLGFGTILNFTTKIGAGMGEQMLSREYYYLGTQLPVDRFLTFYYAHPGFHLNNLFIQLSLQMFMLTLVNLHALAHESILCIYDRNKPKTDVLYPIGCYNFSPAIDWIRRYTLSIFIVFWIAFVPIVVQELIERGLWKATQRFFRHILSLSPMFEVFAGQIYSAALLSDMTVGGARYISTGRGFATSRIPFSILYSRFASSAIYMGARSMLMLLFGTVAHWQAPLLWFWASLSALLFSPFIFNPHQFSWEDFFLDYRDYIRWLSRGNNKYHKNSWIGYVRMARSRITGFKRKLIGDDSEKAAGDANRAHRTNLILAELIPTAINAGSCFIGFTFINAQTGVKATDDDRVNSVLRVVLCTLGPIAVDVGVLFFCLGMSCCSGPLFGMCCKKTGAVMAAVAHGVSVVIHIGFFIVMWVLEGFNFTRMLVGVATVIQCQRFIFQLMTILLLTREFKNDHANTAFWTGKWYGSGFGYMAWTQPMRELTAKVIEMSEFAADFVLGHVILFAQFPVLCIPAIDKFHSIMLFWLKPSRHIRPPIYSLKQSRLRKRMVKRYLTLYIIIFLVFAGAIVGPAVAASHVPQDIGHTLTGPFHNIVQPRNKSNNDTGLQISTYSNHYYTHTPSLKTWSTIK

1,3-beta-glucan synthase [8] = target: 1,3-beta-glucan synthase (Candida glabrata, UniProt F5BCZ9, W1375L); experiment: Inhibition of Candida glabrata isolate 5416 1,3-beta-D-glucan synthase wild type Fks1p/Fks2p W1375L mutant; summary of the method: as §1
1,3-beta-glucan synthase [9] = target: 1,3-beta-glucan synthase (Candida glabrata, UniProt F5BCZ9, D666E); experiment: Inhibition of Candida glabrata isolate 42031 1,3-beta-D-glucan synthase wild type Fks1p/Fks2p D666E mutant; summary of the method: as §1

Compound `CCC(C)CC(C)CCCCCCCCC(=O)N[C@H]1C[C@@H](O)[C@@H](NCCN)NC(=O)[C@@H]2[C@@H](O)CCN2C(=O)[C@H]([C@H](O)CCN)NC(=O)[C@H]([C@H](O)[C@@H](O)c2ccc(O)cc2)NC(=O)[C@@H]2C[C@@H](O)CN2C(=O)[C@H]([C@@H](C)O)NC1=O` (some centres undefined) [CHEBI:474180] has an IC50 (1,3-beta-glucan synthase [1]) of 507 nM, an IC50 (1,3-beta-glucan synthase [2]) of 1060 nM and an IC50 (1,3-beta-glucan synthase [3]) of 166 nM. It also gave an IC50 (1,3-beta-glucan synthase [4]) of 845 nM, an IC50 (1,3-beta-glucan synthase [5]) of 4990 nM and an IC50 (1,3-beta-glucan synthase [6]) of 115 nM. The IC50 (1,3-beta-glucan synthase [7]) was 5120 nM, the IC50 (1,3-beta-glucan synthase [8]) was 608 nM and the IC50 (1,3-beta-glucan synthase [9]) was 258 nM.

— BindingDB's records for doi:10.1128/AAC.00443-09 (University of Medicine and Dentistry of New Jersey, 2009)
